ChEMBL document CHEMBL3822423 (J Med Chem, 2016)
≈ marks a conversion by molar mass, not a printed value. Calls of active or inactive are those of the source. The rule behind the calls is not given here.

Assays:
[1] = test system: Bacillus spizizenii; assay: Antibacterial activity against Bacillus subtilis ATCC 6633 after 18 to 24 hrs; assay type: functional
[2] = test system: Staphylococcus aureus; assay: Antibacterial activity against Staphylococcus aureus ATCC 25923 after 18 to 24 hrs; assay type: functional
[3] = test system: Pseudomonas aeruginosa; assay: Antibacterial activity against Pseudomonas aeruginosa ATCC 9027 after 18 to 24 hrs; assay type: functional
[4] = test system: Staphylococcus aureus; assay: Antibacterial activity against methicillin-resistant Staphylococcus aureus N315 after 18 to 24 hrs; assay type: functional
[5] = test system: Escherichia coli; assay: Antibacterial activity against Escherichia coli ATCC 25922 after 18 to 24 hrs; assay type: functional
[6] = test system: Eberthella typhosa; assay: (§1) Antibacterial activity against Eberthella typhosa ATCC 14028 after 18 to 24 hrs; assay type: functional
[7] = test system: Micrococcus luteus; assay: Antibacterial activity against Micrococcus luteus ATCC 4698 after 18 to 24 hrs; assay type: functional; details: NCTC 2665
[8] = test system: Bacillus; assay: Antibacterial activity against Bacillus proteus ATCC 13315 after 18 to 24 hrs; assay type: functional
[9] = Inhibition of Escherichia coli DNA gyrase assessed as reduction in enzyme-mediated supercoiling of pBR322 DNA after 1.5 hrs by agarose gel electrophoresis method
[10] = test system: Calf thymus DNA; assay: Binding affinity to calf thymus double stranded DNA assessed as hypochromic effect in absence of Mg2+ ion by […] spectroscopic analysis; assay type: nucleic-acid assay; details: Bos taurus
[11] = Cytotoxicity against rat PC12 cells assessed as reduction in cell viability at 256 ug/mL after 72 hrs by MTT assay; assay type: cell-based; details: pc-12, 72 h
Method in brief: (§2)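 PC12 and human hepatocyte LO2 cells were exposed to compound at 8–512 µg/mL in twofold steps. Viability was read by colorimetric MTT assay, with norfloxacin as positive control. Each value is the mean of three replicates.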

[12] = Cytotoxicity against human LO2 cells assessed as reduction in cell viability at 256 ug/mL after 72 hrs by MTT assay; assay type: cell-based; details: l02, 72 h; method in brief: as §2
[13] = Cytotoxicity against human LO2 cells assessed as reduction in cell viability at 128 ug/mL after 72 hrs by MTT assay; assay type: cell-based; details: l02, 72 h; method in brief: as §2
[14] = Cytotoxicity against rat PC12 cells assessed as reduction in cell viability at 128 ug/mL after 72 hrs by MTT assay; assay type: cell-based; details: pc-12, 72 h; method in brief: as §2
[15] = as §1; assay type: functional
[16] = Cytotoxicity against human LO2 cells assessed as cell viability at 512 ug/mL after 72 hrs by MTT assay; assay type: cell-based; details: l02, 72 h; method in brief: as §2
[17] = Cytotoxicity against rat PC12 cells assessed as cell viability at 512 ug/mL after 72 hrs by MTT assay; assay type: cell-based; details: pc-12, 72 h; method in brief: as §2
[18] = test system: Staphylococcus aureus; assay: Binding affinity to methicillin-resistant Staphylococcus aureus double stranded genomic DNA assessed as decrease in fluorescence intensity at 2.23 x 10^-5 M in presence of 0.4 x 10^-6 M Cu2+ ions by spectrofluorometric analysis
Method in brief: (§3)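 MRSA genomic DNA stock was quantified by absorbance at 260 nm, using ε260 = 6600 L mol⁻¹ cm⁻¹ (as molarity of phosphate). Purity was checked by the A260/A280 ratio.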

[19] = molecular target: T1, Albumin (Homo sapiens, UniProt P02768); assay: Binding affinity to human serum albumin at pH 7.4 at 310 K by Scatchard plot analysis; assay type: ADME; details: isolated protein
T1 sequence (P02768 whole entry): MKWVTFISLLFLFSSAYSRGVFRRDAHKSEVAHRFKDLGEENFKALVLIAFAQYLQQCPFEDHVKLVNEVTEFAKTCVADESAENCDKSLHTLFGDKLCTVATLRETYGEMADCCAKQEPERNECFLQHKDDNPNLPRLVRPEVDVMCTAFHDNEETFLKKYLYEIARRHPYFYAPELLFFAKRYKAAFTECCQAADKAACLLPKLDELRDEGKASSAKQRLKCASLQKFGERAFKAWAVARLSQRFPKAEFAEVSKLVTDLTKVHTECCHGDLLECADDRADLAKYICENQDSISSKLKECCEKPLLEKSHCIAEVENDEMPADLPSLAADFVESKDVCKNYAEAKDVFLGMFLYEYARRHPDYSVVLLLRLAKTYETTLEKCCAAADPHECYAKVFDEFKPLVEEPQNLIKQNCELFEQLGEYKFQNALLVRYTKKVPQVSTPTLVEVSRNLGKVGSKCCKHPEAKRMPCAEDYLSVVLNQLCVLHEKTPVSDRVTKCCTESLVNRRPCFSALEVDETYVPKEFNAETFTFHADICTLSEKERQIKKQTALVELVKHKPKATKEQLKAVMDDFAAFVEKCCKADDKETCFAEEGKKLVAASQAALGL
Method in brief: (§4)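 Scatchard treatment of the HSA fluorescence-quenching titration in pH 7.4 solution (excitation 295 nm) at each temperature. It gave the binding constant Kb and the number of binding sites n, with fit correlation R and SD.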

[20] = test system: Staphylococcus aureus; assay: Binding affinity to methicillin-resistant Staphylococcus aureus […] genomic DNA assessed as decrease in fluorescence intensity at 2 x 10^-5M at 294 K by spectrofluorometric analysis; method in brief: as §3
[21] = test system: Staphylococcus aureus; assay: Binding affinity to methicillin-resistant Staphylococcus aureus double stranded genomic DNA assessed as decrease in fluorescence intensity at 2.23 x 10^-5M in presence of 20 x 10^-5 M Cu2+ ions by spectrofluorometric analysis; method in brief: as §3
[22] = Cytotoxicity against rat PC12 cells assessed as cell viability at <512 ug/mL after 72 hrs by MTT assay relative to control; assay type: cell-based, PC-12; details: read-out: Activity; method in brief: as §2
[23] = Cytotoxicity against human LO2 cells assessed as cell viability at <512 ug/mL after 72 hrs by MTT assay relative to control; assay type: cell-based, L02; details: read-out: Activity; method in brief: as §2
[24] = Binding affinity to 4.69 x 10^-5 M Cu2+ at 2.23 x 10^-5 M at pH 7.4 by spectrofluorimetric method
[25] = molecular target: T1, Albumin; assay: Binding affinity to human serum albumin at pH 7.4 at 288 K by Scatchard plot analysis; assay type: ADME; details: isolated protein; method in brief: as §4
[26] = test system: Staphylococcus aureus; assay: Antibacterial activity against methicillin/quinolone-resistant Staphylococcus aureus ATCC 700699; assay type: functional
[27] = test system: Staphylococcus aureus; assay: Binding affinity to methicillin-resistant Staphylococcus aureus double stranded genomic DNA assessed as decrease in fluorescence intensity in absence of Cu2+ ions by spectrofluorometric analysis; method in brief: as §3
[28] = Binding affinity to 0 to 6.03 x 10^-5 M Cu2+ assessed as 1:1 compound/metal ion complex formation at 2.23 x 10^-5 M at pH 7.4 by spectrofluorimetric method
[29] = molecular target: T1, Albumin; assay: Binding affinity to human serum albumin at pH 7.4 at 303 K by Scatchard plot analysis; assay type: ADME; details: isolated protein; method in brief: as §4
[30] = test system: Staphylococcus aureus; assay: Binding affinity to methicillin-resistant Staphylococcus aureus double stranded genomic DNA assessed as hypochromic effect by spectroscopic analysis; method in brief: as §3
[31] = test system: Staphylococcus aureus; assay: Electrostatic binding to methicillin-resistant Staphylococcus aureus double stranded genomic DNA assessed as Stern-Volmer constant in presence of potassium iodide by steady state quenching analysis; method in brief: as §3

Row | SMILES | MIC [1] | MIC [2] | MIC [3] [µg/mL] | MIC [4] | MIC [5] | MIC [6] | MIC [7] [µg/mL] | MIC [8] [µg/mL] | IC50 [9] [µM] | Activity [11] | Activity [12] | Activity [13] | Activity [14] | MIC [15] [µg/mL] | Activity [16] | further results
1 | CCn1cc(-c2csc(N)n2)c(=O)c2cc(N3CCN(C(=O)OC(C)(C)C)CC3)c(Cl)cc21 | 21.3 µg/mL (≈ 43.5 µM) | 128 µg/mL (≈ 261 µM) | 8 (≈ 16.3 µM) | 32 µg/mL (≈ 65.3 µM) | 10.7 µg/mL (≈ 21.8 µM) | inactive | 53.2 (≈ 109 µM) | 32 (≈ 65.3 µM) |  |  |  |  |  |  |  | 
2 | CCn1cc(C(=O)O)c(=O)c2cc(F)c(N3CCNCC3)cc21 [NORFLOXACIN] | 1.3 µg/mL (≈ 4.07 µM) | 0.8 µg/mL (≈ 2.51 µM) | 1.7 (≈ 5.32 µM) | 10.7 µg/mL (≈ 33.5 µM) | 4.3 µg/mL (≈ 13.5 µM) |  | 2.7 (≈ 8.46 µM) | 13.3 (≈ 41.6 µM) | 18.2 | Toxic | Toxic | Toxic | Toxic | 5.3 (≈ 16.6 µM) | Toxic | Activity [10]: 16%
3 | CCn1cc(-c2csc(N)n2)c(=O)c2cc(F)ccc21 | 3.3 µg/mL (≈ 11.4 µM) | 128 µg/mL (≈ 442 µM) | 13.3 (≈ 46 µM) | inactive | 24 µg/mL (≈ 82.9 µM) |  | 18.7 (≈ 64.6 µM) | 10.7 (≈ 37 µM) |  |  |  |  |  | 21.3 (≈ 73.6 µM) |  | 
4 | CCn1cc(C(C)=O)c(=O)c2cc(N3CCOCC3)c(Cl)cc21 | inactive | inactive | 42.7 (≈ 128 µM) | 128 µg/mL (≈ 382 µM) | inactive |  | 53.3 (≈ 159 µM) | 13.3 (≈ 39.7 µM) |  |  |  |  |  | 37.3 (≈ 111 µM) |  | 
5 | CCn1cc(-c2csc(N)n2)c(=O)c2cc(N3CCCC3)c(Cl)cc21 | 1.3 µg/mL (≈ 3.47 µM) | 0.6 µg/mL (≈ 1.6 µM) | 0.5 (≈ 1.33 µM) | 0.8 µg/mL (≈ 2.13 µM) | 0.8 µg/mL (≈ 2.13 µM) |  | 2.7 (≈ 7.2 µM) | 1 (≈ 2.67 µM) | 11.5 | Non-toxic | Non-toxic | Non-toxic | Non-toxic | 2 (≈ 5.33 µM) | Non-toxic | Activity [17]: Non-toxic; Activity [18]: Active; Kb [19]: 0.656 ×10⁵ L/mol; Activity [20]: Active; Activity [21]: Active; viability at 72 h [22]: > 88%; viability at 72 h [23]: > 88%; Activity [24]: Active; Kb [25]: 0.726 ×10⁵ L/mol; MIC [26]: 16 µg/mL (≈ 42.7 µM); Activity [27]: inactive; Activity [28]: Active; Kb [29]: 0.701 ×10⁵ L/mol; Activity [30]: 11.4%; KSV [31]: 30.1 M⁻¹
6 | CCn1cc(-c2csc(N)n2)c(=O)c2cccc(F)c21 | 13.3 µg/mL (≈ 46 µM) | inactive | 24 (≈ 82.9 µM) | inactive | 9.3 µg/mL (≈ 32.1 µM) | inactive | 2.7 (≈ 9.33 µM) | 256 (≈ 885 µM) |  |  |  |  |  |  |  | 
